Experimental data from ChEMBL document CHEMBL3232844, “Synthesis and structure activity relationships of schweinfurthin indoles” (2014).

Legend:
Assay type in all cases: functional
[1] = tested on: MCF7; test: Cytotoxicity against human MCF7 cells
Method in brief: (§1)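 Tested in a 60-cell-line human tumor panel screen; the read-out is growth inhibition, reported as GI50 for each cell line.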

[2] = tested on: T47D; test: Cytotoxicity against human T47D cells
Method in brief: (§2)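 Cell line run as part of the 60-cell-line screening panel; growth inhibition was reported as a GI50 for each line.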

[3] = tested on: HCC 2998; test: Cytotoxicity against human HCC2998 cells; method in brief: as §1
[4] = tested on: MDA-MB-435; test: Cytotoxicity against human MDA-MB-435 cells; method in brief: as §1
[5] = tested on: M14; test: Cytotoxicity against human M14 cells; method in brief: as §1
[6] = tested on: RXF 393; test: Cytotoxicity against human RXF393 cells; method in brief: as §1
[7] = tested on: SN12C; test: Cytotoxicity against human SN12C cells; method in brief: as §1
[8] = Cytotoxicity against human UO31 cells; method in brief: as §2
[9] = tested on: NCI-H322M; test: Cytotoxicity against human NCI-H322M cells; method in brief: as §1
[10] = tested on: NCI-H460; test: Cytotoxicity against human NCI-H460 cells; method in brief: as §1
[11] = tested on: SNB-75; test: Cytotoxicity against human SNB75 cells; method in brief: as §2
[12] = tested on: SR; test: Cytotoxicity against human SR cells; method in brief: as §2
[13] = tested on: KM12; test: Cytotoxicity against human KM12 cells; method in brief: as §1
[14] = tested on: SF-539; test: Cytotoxicity against human SF539 cells; method in brief: as §1
[15] = tested on: SK-MEL-2; test: Cytotoxicity against human SK-MEL-2 cells; method in brief: as §1
[16] = Cytotoxicity against human OVCAR3 cells; method in brief: as §1
[17] = Cytotoxicity against human UACC257 cells; method in brief: as §2
[18] = tested on: HT-29; test: Cytotoxicity against human HT-29 cells; method in brief: as §1
[19] = tested on: SK-OV-3; test: Cytotoxicity against human SKOV3 cells; method in brief: as §1
[20] = tested on: K562; test: Cytotoxicity against human K562 cells; method in brief: as §1
[21] = tested on: NCI-H226; test: Cytotoxicity against human NCI-H226 cells; method in brief: as §1
[22] = tested on: 786-0; test: Cytotoxicity against human 786-0 cells; method in brief: as §1
[23] = tested on: NCI-H23; test: Cytotoxicity against human NCI-H23 cells; method in brief: as §1
[24] = Cytotoxicity against human OVCAR5 cells; method in brief: as §1
[25] = tested on: A498; test: Cytotoxicity against human A498 cells; method in brief: as §1
[26] = tested on: BT-549; test: Cytotoxicity against human BT549 cells; method in brief: as §1
[27] = tested on: SF-268; test: Cytotoxicity against human SF268 cells; method in brief: as §1
[28] = tested on: U-251; test: Cytotoxicity against human U251 cells; method in brief: as §2
[29] = tested on: ACHN; test: Cytotoxicity against human ACHN cells; method in brief: as §1
[30] = tested on: SNB-19; test: Cytotoxicity against human SNB19 cells; method in brief: as §1
[31] = tested on: HL-60(TB); test: Cytotoxicity against human HL-60(TB) cells
Method in brief: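 Tested within the NCI 60-cell-line screen, with GI50 as the read-out. Values are the average of two independent experiments. The lowest concentration tested was 10 nM.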

[32] = tested on: PC-3; test: Cytotoxicity against human PC3 cells; method in brief: as §1
[33] = tested on: MOLT-4; test: Cytotoxicity against human MOLT4 cells; method in brief: as §1
[34] = tested on: DU-145; test: Cytotoxicity against human DU145 cells; method in brief: as §1
[35] = tested on: SK-MEL-5; test: Cytotoxicity against human SK-MEL-5 cells; method in brief: as §1
[36] = tested on: SF-295; test: Cytotoxicity against human SF295 cells; method in brief: as §1
[37] = Cytotoxicity against human UACC62 cells; method in brief: as §2
[38] = Cytotoxicity against human EKVX cells; method in brief: as §1
[39] = Cytotoxicity against human NCI-ADR-RES cells; method in brief: as §1
[40] = Cytotoxicity against human OVCAR8 cells; method in brief: as §1
[41] = tested on: MDA-MB-231; test: Cytotoxicity against human MDA-MB-231 cells; method in brief: as §1
[42] = tested on: CCRF-CEM; test: Cytotoxicity against human CCRF-CEM cells
[43] = tested on: MDA-MB-468; test: Cytotoxicity against human MDA-MB-468 cells; method in brief: as §1
[44] = read-out: pLC50 (the source's name) (converted)

With COc1cc(/C=C/c2cc(O)c3cc[nH]c3c2)cc2c1O[C@]1(C)CC[C@@H](O)C(C)(C)[C@H]1C2 the GI50 [1] was 1.29 µM, the LC50 [1] was 51.3 µM and the TGI ([1]; read-out: pTGI (converted)) was 20.4 µM. The GI50 [2] was 5.01 µM, the CC50 [2, 44] was 83.2 µM and the TGI ([2]; read-out: pTGI (converted)) was 22.4 µM. The GI50 [3] was 2.88 µM, the CC50 [3, 44] was 55 µM and the TGI ([3]; read-out: pTGI (converted)) was 14.5 µM. It also gave a GI50 [4] of 0.933 µM, a CC50 [4, 44] of 85.1 µM and a TGI ([4]; read-out: pTGI (converted)) of 11.2 µM. It also gave a GI50 [5] of 0.676 µM, a CC50 [5, 44] of 6.17 µM and a TGI ([5]; read-out: pTGI (converted)) of 2.19 µM. For the same compound, the GI50 [6] was 0.115 µM, the LC50 [6] was 0.871 µM and the TGI ([6]; read-out: pTGI (converted)) was 0.316 µM. The GI50 [7] was 7.08 µM, the LC50 [7] was greater than 100 µM and the TGI ([7]; read-out: pTGI (converted)) was 67.6 µM. For the same compound, the GI50 ([8]; UO-31) was 0.479 µM, the LC50 ([8]; UO-31) was greater than 100 µM and the TGI ([8]; UO-31, read-out: pTGI (converted)) was 2.04 µM. It also gave a GI50 [9] of 3.47 µM, a CC50 [9, 44] greater than 100 µM and a TGI ([9]; read-out: pTGI (converted)) of 25.1 µM. For the same compound, the GI50 [10] was 0.871 µM, the CC50 [10, 44] was 5.37 µM and the TGI ([10]; read-out: pTGI (converted)) was 2.29 µM. It also gave a GI50 [11] of 0.269 µM, a CC50 [11, 44] greater than 100 µM and a TGI ([11]; read-out: pTGI (converted)) of 4.57 µM. For the same compound, the GI50 [12] was 0.302 µM, the CC50 [12, 44] was greater than 100 µM and the TGI ([12]; read-out: pTGI (converted)) was 9.55 µM. For the same compound, the GI50 [13] was 0.457 µM, the CC50 [13, 44] was 9.55 µM and the TGI ([13]; read-out: pTGI (converted)) was 1.86 µM. It also gave a GI50 [14] of 0.257 µM, a TGI ([14]; read-out: pTGI (converted)) of 1.23 µM and a GI50 [15] of 1.12 µM. For the same compound, the CC50 [15, 44] was 31.6 µM, the TGI ([15]; read-out: pTGI (converted)) was 7.24 µM and the GI50 ([16]; OVCAR-3) was 1.82 µM. The CC50 ([16]; OVCAR-3, read-out: pLC50 (the source's name) (converted)) was greater than 100 µM, the TGI ([16]; OVCAR-3, read-out: pTGI (converted)) was 10.5 µM and the GI50 ([17]; UACC-257) was 2.34 µM. The CC50 ([17]; UACC-257, read-out: pLC50 (the source's name) (converted)) was 28.8 µM, the TGI ([17]; UACC-257, read-out: pTGI (converted)) was 8.32 µM and the GI50 [18] was 0.708 µM. It also gave a CC50 [18, 44] of 93.3 µM, a TGI ([18]; read-out: pTGI (converted)) of 4.07 µM and a GI50 [19] of 1.51 µM. It also gave an LC50 [19] greater than 100 µM, a TGI ([19]; read-out: pTGI (converted)) of 10 µM and a GI50 [20] of 0.708 µM. For the same compound, the CC50 [20, 44] was greater than 100 µM, the TGI ([20]; read-out: pTGI (converted)) was 20.4 µM and the GI50 [21] was 12 µM. The CC50 [21, 44] was 70.8 µM, the TGI ([21]; read-out: pTGI (converted)) was 28.8 µM and the GI50 [22] was 0.372 µM. It also gave an LC50 (concentration killing 50% of cells) [22] of 6.31 µM, a TGI ([22]; read-out: pTGI (converted)) of 1.82 µM and a GI50 [23] of 1.7 µM. It also gave a CC50 [23, 44] of 61.7 µM, a TGI ([23]; read-out: pTGI (converted)) of 8.13 µM and a GI50 ([24]; OVCAR-5) of 7.41 µM. The CC50 ([24]; OVCAR-5, read-out: pLC50 (the source's name) (converted)) was greater than 100 µM, the TGI ([24]; OVCAR-5, read-out: pTGI (converted)) was 41.7 µM and the GI50 [25] was 1.55 µM. It also gave a CC50 [25, 44] of 56.2 µM, a TGI ([25]; read-out: pTGI (converted)) of 8.91 µM and a GI50 [26] of 0.178 µM. The CC50 [26, 44] was 95.5 µM, the TGI ([26]; read-out: pTGI (converted)) was 4.57 µM and the GI50 [27] was 0.794 µM. The CC50 [27, 44] was greater than 100 µM, the TGI ([27]; read-out: pTGI (converted)) was 34.7 µM and the GI50 [28] was 0.479 µM. The CC50 [28, 44] was greater than 100 µM, the TGI ([28]; read-out: pTGI (converted)) was 13.8 µM and the GI50 [29] was 1.1 µM. For the same compound, the LC50 (concentration killing 50% of cells) [29] was greater than 100 µM, the TGI ([29]; read-out: pTGI (converted)) was 14.1 µM and the GI50 [30] was 1.32 µM. For the same compound, the CC50 [30, 44] was greater than 100 µM, the TGI ([30]; read-out: pTGI (converted)) was 18.2 µM and the GI50 [31] was 0.513 µM. The CC50 [31, 44] was greater than 100 µM, the TGI ([31]; read-out: pTGI (converted)) was 8.71 µM and the GI50 [32] was 0.631 µM. It also gave an LC50 [32] greater than 100 µM, a TGI ([32]; read-out: pTGI (converted)) of 38 µM and a GI50 [33] of 0.309 µM. For the same compound, the CC50 [33, 44] was 75.9 µM, the TGI ([33]; read-out: pTGI (converted)) was 1.78 µM and the GI50 [34] was 1.15 µM. It also gave an LC50 (50% lethal concentration) [34] of 25.1 µM, a TGI ([34]; read-out: pTGI (converted)) of 6.76 µM and a GI50 [35] of 0.195 µM. The CC50 [35, 44] was 1.12 µM, the TGI ([35]; read-out: pTGI (converted)) was 0.457 µM and the GI50 ([36]; read-out: GI50) was 0.23 µM. The GI50 ([36]; read-out: pGI50 (converted)) was 0.234 µM, the CC50 [36, 44] was 6.03 µM and the TGI ([36]; read-out: pTGI (converted)) was 1 µM. The GI50 ([37]; UACC-62) was 2.19 µM, the CC50 ([37]; UACC-62, read-out: pLC50 (the source's name) (converted)) was 43.7 µM and the TGI ([37]; UACC-62, read-out: pTGI (converted)) was 7.24 µM. The GI50 [38] was 3.47 µM, the CC50 [38, 44] was 91.2 µM and the TGI ([38]; read-out: pTGI (converted)) was 27.5 µM. For the same compound, the GI50 [39] was 2.57 µM, the CC50 [39, 44] was greater than 100 µM and the TGI ([39]; read-out: pTGI (converted)) was 33.9 µM. It also gave a GI50 ([40]; OVCAR-8) of 1.2 µM, a CC50 ([40]; OVCAR-8, read-out: pLC50 (the source's name) (converted)) greater than 100 µM and a TGI ([40]; OVCAR-8, read-out: pTGI (converted)) of 30.9 µM. For the same compound, the GI50 [41] was 1.82 µM, the LC50 [41] was greater than 100 µM and the TGI ([41]; read-out: pTGI (converted)) was 20.9 µM. For the same compound, the GI50 [42] was 0.525 µM, the CC50 [42, 44] was greater than 100 µM and the TGI ([42]; read-out: pTGI (converted)) was 36.3 µM. The GI50 [43] was 2.45 µM, the LC50 [43] was greater than 100 µM and the TGI ([43]; read-out: pTGI (converted)) was 7.59 µM.
